Measured values reported in ChEMBL document CHEMBL3351670, “Discovery of Tröger's base analogues as selective inhibitors against human breast cancer cell line: design, synthesis and cytotoxic evaluation” (Eur J Med Chem, 2014).

What was measured:
Assay type in all cases: functional, cell-based
[1] = test system: MDA-MB-231; assay: Cytotoxicity against human MDA-MB-231 cells assessed as growth inhibition after 48 hrs by MTT assay; details: MDA-MB-231, 48 h
Outline: (§1)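 MTT assay in triplicate. Cells were seeded at 10,000 cells/[…] per well in medium with 10% serum and allowed to adhere for 24 h in a humid 5% CO₂ chamber. After 48 h, MTT solution was added and cells were incubated 2 h more. Medium was then removed and DMSO added to dissolve the formazan. IC50 was taken as the concentration giving 50% growth inhibition.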

[2] = test system: A549; assay: Cytotoxicity against human A549 cells assessed as growth inhibition after 48 hrs by MTT assay; details: A549, 48 h; outline: as §1
[3] = test system: SK-N-SH; assay: Cytotoxicity against human SK-N-SH cells assessed as growth inhibition after 48 hrs by MTT assay; outline: as §1

SMILES: COc1ccc2c(c1)CN1CN2Cc2cc(OC)ccc21
- IC50 [1]: > 100 µM
- IC50 [2]: > 100 µM
- IC50 [3]: > 100 µM

SMILES: COc1ccc2c(c1)CN1c3ccc(OC)cc3CN2C1N(C)C
- IC50 [1]: > 100 µM
- IC50 [2]: > 100 µM
- IC50 [3]: > 100 µM

SMILES: COc1ccc2c(c1)CN1c3ccc(OC)cc3CN2C1N(C)c1ccc(C)cc1
- IC50 [1]: 10.7 µM
- IC50 [2]: > 100 µM
- IC50 [3]: > 100 µM

SMILES: COc1cc2c(cc1OC)N1Cc3cc(OC)c(OC)cc3N(C2)C1N(C)C
- IC50 [1]: 78.1 µM
- IC50 [2]: > 100 µM
- IC50 [3]: > 100 µM

SMILES: COc1cc2c(cc1OC)N1Cc3cc(OC)c(OC)cc3N(C2)C1N(C)c1ccccc1
- IC50 [1]: 86.8 µM
- IC50 [2]: > 100 µM
- IC50 [3]: > 100 µM

SMILES: Cc1ccc2c(c1)CN1c3ccc(C)cc3CN2C1N(C)C
- IC50 [1]: 61.8 µM
- IC50 [2]: > 100 µM
- IC50 [3]: > 100 µM

SMILES: Cc1ccc2c(c1)CN1c3ccc(C)cc3CN2C1N(C)c1ccccc1
- IC50 [1]: 72.3 µM
- IC50 [2]: > 100 µM
- IC50 [3]: > 100 µM

SMILES: CN(C)C1N2Cc3cc(Br)ccc3N1Cc1cc(Br)ccc12
- IC50 [1]: > 100 µM
- IC50 [2]: > 100 µM
- IC50 [3]: > 100 µM

SMILES: CN(c1ccccc1)C1N2Cc3cc(Br)ccc3N1Cc1cc(Br)ccc12
- IC50 [1]: 14.3 µM
- IC50 [2]: > 100 µM
- IC50 [3]: > 100 µM

SMILES: Cc1ccc(N(C)C2N3Cc4cc(Br)ccc4N2Cc2cc(Br)ccc23)cc1
- IC50 [1]: > 100 µM
- IC50 [2]: > 100 µM
- IC50 [3]: > 100 µM

SMILES: CC(C)c1ccc2c(c1)CN1c3ccc(C(C)C)cc3CN2C1N(C)C
- IC50 [1]: 57.5 µM
- IC50 [2]: > 100 µM
- IC50 [3]: > 100 µM

SMILES: CN(C)C1N2Cc3ccccc3N1Cc1ccccc12
- IC50 [1]: > 100 µM
- IC50 [2]: > 100 µM
- IC50 [3]: > 100 µM

SMILES: Cc1ccc2c(c1)CN1c3ccc(C)cc3CN2C1N1CCCCC1
- IC50 [1]: 82.4 µM
- IC50 [2]: > 100 µM
- IC50 [3]: 12.2 µM

SMILES: Cc1ccc2c(c1)CN1c3ccc(C)cc3CN2C1N1CCOCC1
- IC50 [1]: > 100 µM
- IC50 [2]: > 100 µM
- IC50 [3]: > 100 µM

SMILES: Brc1ccc2c(c1)CN1c3ccc(Br)cc3CN2C1N1CCCCC1
- IC50 [1]: > 100 µM
- IC50 [2]: > 100 µM
- IC50 [3]: > 100 µM

SMILES: Ic1ccc2c(c1)CN1c3ccc(I)cc3CN2C1N1CCOCC1
- IC50 [1]: > 100 µM
- IC50 [2]: > 100 µM
- IC50 [3]: > 100 µM

SMILES: Ic1ccc2c(c1)CN1c3ccc(I)cc3CN2C1N1CCCCC1
- IC50 [1]: > 100 µM
- IC50 [2]: > 100 µM
- IC50 [3]: > 100 µM

SMILES: c1cn(CCOc2ccc3c(c2)CN2CN3Cc3cc(OCCn4ccnc4)ccc32)cn1
- IC50 [1]: 42.6 µM

SMILES: CN(C)C1N2Cc3cc(OCCn4ccnc4)ccc3N1Cc1cc(OCCn3ccnc3)ccc12
- IC50 [1]: > 100 µM

SMILES: c1ncn(CCOc2ccc3c(c2)CN2CN3Cc3cc(OCCn4cncn4)ccc32)n1
- IC50 [1]: > 100 µM

SMILES: CN(C)C1N2Cc3cc(OCCn4cncn4)ccc3N1Cc1cc(OCCn3cncn3)ccc12
- IC50 [1]: 40.4 µM

SMILES: c1cc2c(cc1OCCN1CCOCC1)CN1CN2Cc2cc(OCCN3CCOCC3)ccc21
- IC50 [1]: 4.29 µM

SMILES: CN(C)C1N2Cc3cc(OCCN4CCOCC4)ccc3N1Cc1cc(OCCN3CCOCC3)ccc12
- IC50 [1]: 4.79 µM

SMILES: CC(C)(C)OC(=O)N1CCN(CCOc2ccc3c(c2)CN2CN3Cc3cc(OCCN4CCN(C(=O)OC(C)(C)C)CC4)ccc32)CC1
- IC50 [1]: 5.15 µM

SMILES: c1ccc(-n2nnnc2SCCOc2ccc3c(c2)CN2CN3Cc3cc(OCCSc4nnnn4-c4ccccc4)ccc32)cc1
- IC50 [1]: > 100 µM

SMILES: c1ccc(CC2CCN(CCOc3ccc4c(c3)CN3CN4Cc4cc(OCCN5CCC(Cc6ccccc6)CC5)ccc43)CC2)cc1
- IC50 [1]: 64.1 µM

SMILES: COc1ccccc1N1CCN(CCOc2ccc3c(c2)CN2CN3Cc3cc(OCCN4CCN(c5ccccc5OC)CC4)ccc32)CC1
- IC50 [1]: 5.8 µM

SMILES: Fc1ccc(N2CCN(CCOc3ccc4c(c3)CN3CN4Cc4cc(OCCN5CCN(c6ccc(F)cc6)CC5)ccc43)CC2)cc1
- IC50 [1]: 4.82 µM

SMILES: Clc1ccc(C(c2ccccc2)N2CCN(CCOc3ccc4c(c3)CN3CN4Cc4cc(OCCN5CCN(C(c6ccccc6)c6ccc(Cl)cc6)CC5)ccc43)CC2)cc1 (racemic)
- IC50 [1]: 57.9 µM

SMILES: COc1cccc2c1C(=O)c1c(O)c3c(c(O)c1C2=O)C[C@@](O)(C(=O)CO)C[C@@H]3O[C@H]1C[C@H](N)[C@H](O)[C@H](C)O1 [DOXORUBICIN]
- IC50 [1]: 5.96 µM
- IC50 [2]: 8.05 µM
- IC50 [3]: 8.5 µM
